SMILES strings stand for the structures. Active and inactive are the calls of the source. The rule behind the calls is not given here.

Series [1] deals with T1, Bromodomain-containing protein 2 (Homo sapiens, UniProt P25440). Put plainly: Inhibition of BRD2-BD2 (unknown origin) measured by AlphaScreen assay. The method in brief:
(§1)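 Commercial AlphaScreen displacement assay run by an outside service on a panel of BET bromodomains. Values are the means of duplicate experiments.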

For series [2], the target named is T1, Bromodomain-containing protein 2. Briefly: Inhibition of BRD2-BD1 (unknown origin) measured by AlphaScreen assay. The method in brief:
as §1

Series [3] addresses T2, Bromodomain-containing protein 3 (Homo sapiens, UniProt Q15059). Briefly: Inhibition of BRD3-BD1 (unknown origin) measured by AlphaScreen assay. The method in brief: as §1
Series [4] addresses T2, Bromodomain-containing protein 3. Put plainly: Inhibition of BRD3-BD2 (unknown origin) measured by AlphaScreen assay. In a few lines: as §1
For series [5], the species on record is Homo sapiens. Briefly: Ratio IC50 for inhibition of BRD3-BD1 (unknown origin) over inhibition of His9-tagged BRD4-BD1 (unknown origin).
The species entered for series [6] is Homo sapiens. Put plainly: Ratio IC50 for inhibition of BRD3-BD2 (unknown origin) over inhibition of His9-tagged BRD4-BD1 (unknown origin).
The species entered for series [7] is Homo sapiens. Put plainly: Ratio IC50 for inhibition of BRD2-BD2 (unknown origin) over inhibition of His9-tagged BRD4-BD1 (unknown origin).
Series [8] addresses T3, Protein cereblon/Bromodomain-containing protein 4 (Homo sapiens, UniProt O60885+Q96SW2). Briefly: Binding affinity to GST-tagged CRBN/6xHis-tagged BRD4-BD1 (unknown origin) assessed as induction of dimerization of CRBN/BRD4-BD1 at 4.6 nM measured by TR-FRET assay. In kind it is protein assay.
For series [9], the target named is T3, Protein cereblon/Bromodomain-containing protein 4. Put plainly: Protac activity at CRBN/BRD4-BD1 in human MM1.S cells assessed as induction of BRD4-BD1 degradation measured at 5 uM after 8 hrs by western blot analysis. It counts as cell-based. The method in brief:
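Time-course study in MM.1S cells with BRD4 levels followed by western blot at successive time points. BRD2, BRD3 and cMyc were also probed.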

The test system of series [10] is MM1.S. Briefly: Cytotoxicity against human MM1.S cells assessed as downregulation of cMyc expression. It counts as toxicity, cell-based.
Series [11] addresses T3, Protein cereblon/Bromodomain-containing protein 4. Briefly: Protac activity at CRBN/BRD4-BD1 in human MM1.S cells assessed as induction of BRD4-BD1 degradation measured after 24 hrs by western blot analysis relative to control. It counts as cell-based. The method in brief: (§2)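 MM.1S cells were treated for 24 h, and BRD4 was probed by western blot. Band densitometry was quantified from three biological replicate blots.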

Series [12] has the same target. Briefly: Protac activity at CRBN/BRD4-BD1 in human MM1.S cells assessed as induction of BRD4-BD1 degradation measured at 1 uM in presence of 0.01 to 1 uM iBET-BD2 measured by Western blot analysis. In kind it is cell-based. In a few lines:
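Rescue experiment in MM.1S cells: the degrader was co-treated with a pan-BD1 inhibitor, the proteasome inhibitor MG132, the neddylation inhibitor MLN4924 or the pan-BD2 inhibitor iBET-BD2. BRD4 was then read by western blot against an untreated control on the same gel.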

The target is the same in series [13]. Briefly: Protac activity at CRBN/BRD4-BD1 in human MM1.S cells assessed as induction of BRD4-BD1 degradation measured after 24 hrs by western blot analysis. In kind it is cell-based. In a few lines:
as §2

For series [14] the target is unchanged. Put plainly: Binding affinity to GST-tagged CRBN/6xHis-tagged BRD4-BD1 (unknown origin) assessed as ternary complex formation measured by TR-FRET assay. It counts as protein assay.
Series [15] has the same target. Put plainly: Protac activity at Halo-tagged CRBN/BRD4-BD1-NanoLuc fusion protein expressed in human HEK293T cells assessed as induction of BRD4-BD1 degradation at 0.2 uM measured by NanoBRET assay. In kind it is cell-based.
The species entered for series [16] is Homo sapiens. Briefly: Ratio IC50 for inhibition of BRD2-BD1 (unknown origin) over inhibition of His9-tagged BRD4-BD1 (unknown origin).
The species entered for series [17] is Homo sapiens. Briefly: Ratio IC50 for inhibition of BRD4-BD2 (unknown origin) over inhibition of His9-tagged BRD4-BD1 (unknown origin).
The target in series [18] is T3, Protein cereblon/Bromodomain-containing protein 4. Put plainly: Binding affinity to GST-tagged CRBN/6xHis-tagged BRD4-BD1 (unknown origin) assessed as induction of dimerization of CRBN/BRD4-BD1 measured by TR-FRET assay. It counts as protein assay.
Series [19] shares this target. Briefly: Binding affinity to GST-tagged CRBN/6xHis-tagged BRD4-BD2 (unknown origin) assessed as induction of dimerization of CRBN/BRD4-BD2 measured by TR-FRET assay. It counts as protein assay.

T3 sequence (Q96SW2 whole entry, looked up, other chains not shown): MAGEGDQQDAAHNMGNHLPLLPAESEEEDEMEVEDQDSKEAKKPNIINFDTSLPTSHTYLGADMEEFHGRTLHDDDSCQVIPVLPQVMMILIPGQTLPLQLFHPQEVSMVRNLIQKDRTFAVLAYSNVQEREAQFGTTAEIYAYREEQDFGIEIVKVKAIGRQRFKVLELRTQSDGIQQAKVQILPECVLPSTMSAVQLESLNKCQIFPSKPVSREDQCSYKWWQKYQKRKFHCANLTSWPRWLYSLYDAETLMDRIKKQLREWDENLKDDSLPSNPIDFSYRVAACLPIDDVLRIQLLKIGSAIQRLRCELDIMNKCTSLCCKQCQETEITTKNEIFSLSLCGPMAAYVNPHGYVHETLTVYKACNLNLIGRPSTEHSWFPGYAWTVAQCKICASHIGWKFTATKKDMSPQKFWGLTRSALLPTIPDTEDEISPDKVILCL
T2 sequence (Q15059 whole entry): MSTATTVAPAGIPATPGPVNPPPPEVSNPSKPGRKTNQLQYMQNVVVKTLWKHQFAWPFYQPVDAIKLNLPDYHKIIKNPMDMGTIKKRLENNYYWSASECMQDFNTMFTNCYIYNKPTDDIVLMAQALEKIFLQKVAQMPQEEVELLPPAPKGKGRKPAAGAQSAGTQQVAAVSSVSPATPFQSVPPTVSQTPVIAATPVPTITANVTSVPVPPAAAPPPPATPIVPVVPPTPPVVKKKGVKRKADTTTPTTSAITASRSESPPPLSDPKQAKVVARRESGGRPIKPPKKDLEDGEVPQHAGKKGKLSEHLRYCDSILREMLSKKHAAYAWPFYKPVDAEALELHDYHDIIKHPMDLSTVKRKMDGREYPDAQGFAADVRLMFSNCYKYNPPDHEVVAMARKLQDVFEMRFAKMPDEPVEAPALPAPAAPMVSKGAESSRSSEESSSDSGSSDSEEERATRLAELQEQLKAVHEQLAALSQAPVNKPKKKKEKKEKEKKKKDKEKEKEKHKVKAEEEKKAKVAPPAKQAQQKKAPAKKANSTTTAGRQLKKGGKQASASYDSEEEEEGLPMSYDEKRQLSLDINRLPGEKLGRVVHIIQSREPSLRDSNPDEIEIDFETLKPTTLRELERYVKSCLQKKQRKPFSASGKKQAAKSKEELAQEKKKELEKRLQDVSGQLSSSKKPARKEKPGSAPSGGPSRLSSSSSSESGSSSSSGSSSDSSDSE
T1 sequence (P25440 whole entry): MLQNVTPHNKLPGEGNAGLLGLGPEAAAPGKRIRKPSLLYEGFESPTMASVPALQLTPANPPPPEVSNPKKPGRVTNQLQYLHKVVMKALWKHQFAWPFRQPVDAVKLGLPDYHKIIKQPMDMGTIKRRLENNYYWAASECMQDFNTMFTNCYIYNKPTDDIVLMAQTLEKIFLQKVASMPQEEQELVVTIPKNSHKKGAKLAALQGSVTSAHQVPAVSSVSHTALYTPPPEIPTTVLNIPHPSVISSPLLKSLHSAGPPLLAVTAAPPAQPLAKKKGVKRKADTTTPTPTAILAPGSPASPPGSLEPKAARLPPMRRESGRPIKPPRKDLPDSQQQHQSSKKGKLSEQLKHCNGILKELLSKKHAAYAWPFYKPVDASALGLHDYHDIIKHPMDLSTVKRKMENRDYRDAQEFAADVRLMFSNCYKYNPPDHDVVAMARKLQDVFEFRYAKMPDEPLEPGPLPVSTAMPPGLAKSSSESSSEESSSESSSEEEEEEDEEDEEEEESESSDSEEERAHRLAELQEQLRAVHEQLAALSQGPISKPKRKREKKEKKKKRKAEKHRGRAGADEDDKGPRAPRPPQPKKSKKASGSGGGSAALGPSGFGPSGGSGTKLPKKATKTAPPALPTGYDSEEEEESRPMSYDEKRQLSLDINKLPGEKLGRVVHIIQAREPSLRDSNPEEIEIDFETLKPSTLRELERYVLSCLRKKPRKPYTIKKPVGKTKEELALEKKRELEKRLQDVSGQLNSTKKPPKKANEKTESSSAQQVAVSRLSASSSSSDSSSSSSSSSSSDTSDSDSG

Turning to `Cc1ccc(C(C)C)cc1Oc1nccc(-c2c(-c3ccc(C(F)(F)F)cc3)ncn2C2CCNCC2)n1`, the IC50 is 7100 nM in [1], 280 nM in series [2], 1000 nM in [3] and 75000 nM in series [4].

Consider `Cc1cc(C)cc(Nc2nccc(-c3c(-c4ccc(F)cc4)ncn3C3CCNCC3)n2)c1`, for which the Ratio IC50 in series [5], in [6] and in [7] was 6 in each case.

On to `Cc1ccc(C(C)C)cc1Oc1nccc(-c2c(-c3ccc(C(F)(F)F)cc3)ncn2C2CCN(CCOCCOCCNC(=O)COc3cccc4c3C(=O)N(C3CCC(=O)NC3=O)C4=O)CC2)n1` (configuration not stated), for which the outcome in series [8], in series [9], in [12], in [14] and in [15] was Active. Moreover, the figures for the Activity result in series [10] and in [11] were “Non-Toxic” and 77%, respectively. Besides, the DC50 in series [13] came to 280 nM.

For `Cc1cc(C)cc(Nc2nccc(-c3c(-c4ccc(C(F)(F)F)cc4)ncn3C3CCN(CCN)CC3)n2)c1`, the Ratio IC50 in series [5], in series [16], in series [6], in [17] and in [7] was 9 each time.

For `Cc1sc2c(c1C)C(c1ccc(Cl)cc1)=N[C@@H](CC(=O)NCCCCNC(=O)COc1cccc3c1C(=O)N(C1CCC(=O)NC1=O)C3=O)c1nnc(C)n1-2` (some centres not stated), the result in [18] and in series [19] was Active.

The values are drawn from ChEMBL document CHEMBL5108081, “Development of an N-Terminal BRD4 Bromodomain-Targeted Degrader” (ACS Med Chem Lett, 2022).
